Assay outcomes as filed in PubChem.
Only some compounds are listed: those with a hit (about 4.5% of all), similar ones and a draw of the others.
GPR7 antagonist – blocks human GPR7 receptor signaling. P48145. GPR7-expressing cells, fluorescence antagonist assay. inhibition, % at 4.4 µM. hit rate 1.1% among 290,000; in the data active means inhibition above about 16%, passing the limit was not always enough;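 further: cells stimulated with the agonist NPW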
Target sequence (P48145 whole entry, looked up): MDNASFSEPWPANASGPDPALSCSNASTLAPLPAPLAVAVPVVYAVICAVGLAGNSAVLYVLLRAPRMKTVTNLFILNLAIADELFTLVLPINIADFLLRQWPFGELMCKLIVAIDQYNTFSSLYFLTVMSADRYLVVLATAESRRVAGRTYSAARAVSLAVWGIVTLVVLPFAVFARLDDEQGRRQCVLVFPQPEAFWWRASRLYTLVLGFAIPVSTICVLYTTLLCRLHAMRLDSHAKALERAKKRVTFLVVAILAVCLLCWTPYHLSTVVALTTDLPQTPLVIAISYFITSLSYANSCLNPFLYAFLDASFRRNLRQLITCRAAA
TAAR1 agonist – agonists of human TAAR1; Q96RJ0; CHO RD-HGA16 TAAR1, Fluo-8 calcium fluorescence; vehicle wells 0%, saturating PEA agonist 100%; activation, % at 3 µM; hit rate 0.99% among 360,000;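 active means activation above the mean activation of all test compounds in the run plus 3 SD, cut at about 38% in these data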
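test system = CHO RD-HGA16 cells carrying human TAAR1 plus Gα16 | schedule = 17-24 h seeding, 75 min 37 °C dye, 30 min RT | compound dosing = 3 µM single concentration | control set = DMSO and PEA EC100 | replicates = n 1 | signal = Fluo-8 fluorescence, 5 s baseline then 140 s kinetic read | measure = percent activation vs PEA EC100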
OX1R antag-1 – OX1R (human) antagonism | hit rate 1.8% among 330,000 | O43613 | OX1R-expressing cells, FRET antagonist read-out | inhibition, % at 6.6 µM; in the data active means inhibition mostly above about 38%, no sharp cut-off; inactive means mostly below about 40%
OX1R antag-2 – antagonists of human orexin 1 receptor | AID 434989 | inhibition, % at 5 µM | CHO/OX1R cells, Fluo-8 calcium fluorescence, orexin A | O43613 | hit rate 0.43% among 330,000;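 active means inhibition above its plate's threshold, mean inhibition of all tested compounds on the plate plus 3 SD, cut at about 37% in these data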
CHO parental Ca – counter-screen: ATP calcium response change in parental CHO cells | parental CHO-K1, ATP-induced calcium, Fluo-8 fluorescence | inhibition, % at 5.6 µM | hit rate 0.63% among 330,000;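 active means inhibition above that plate's mean sample inhibition plus 3 SD, cut at about 26% in these data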
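Test system: parental CHO cells; detection: calcium-sensitive Fluo-8 fluorescence; evaluation: percent inhibition of calcium signal; also added: ATP as calcium-mobilizing challenge; repeats: one well per compound; control set: ATP-challenged DMSO wells low, unchallenged DMSO wells high; compound: single nominal dose of 5.6 µM per compound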
TAAR1 antagonist – antagonists of human TAAR1 | Q96RJ0 | CHO RD-HGA16 TAAR1, Fluo-8 calcium fluorescence, antagonist | inhibition, % at 3 µM | hit rate 1.5% among 360,000 | AID 624466;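 active means inhibition above a per-plate cutoff, the mean inhibition of test compounds on that plate plus 3 SD, cut at about 49% in these data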
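Test system: RD-HGA16 CHO cells with stable hTAAR1 and Gα16 / Probe or stimulus: EC80 β-phenethylamine stimulus / Times: seeding 17-24 h prior, 75-min 37 °C, 30-min RT dye loading / Detection: Fluo-8 calcium-sensitive fluorescence / Read-out basis: % inhibition scaled between DMSO and EC80 PEA controls / Repeats: singlicate, one well per test compound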
OX1R HTRF conf – confirmation of human orexin 1 receptor antagonists, HTRF format. shares compounds with OX1R antag-1. OX1R-expressing cells, HTRF antagonist assay. inhibition, % at 6.6 µM. hit rate 49% among 1,800; in the data active means inhibition above about 55%;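 further: CHO cells expressing OX1R stimulated with orexin A at about EC80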
CHO-K1 HTRF – counter-screen: parental CHO-K1 HTRF response; parental CHO-K1 cells, HTRF counterscreen; inhibition, % at 6.6 µM; shares compounds with OX1R antag-1; hit rate 48% among 1,800; in the data active means inhibition above about 17%
Of the large screens only hits and unclear results are named; the others gave an inactive call (follow-up assays come after a bar, where shown).

c1ccc(C[n+]2cccc3c4ccccc4ccc32)cc1	OX1R antag-1 77 | OX1R HTRF conf inactive | CHO-K1 HTRF 47
COc1ccc(Oc2c(Cl)cnn(-c3ccc(F)cc3)c2=O)cc1	none
O=C(NCc1ccccc1)[C@H]1CCCN1C(=O)[C@H]1CCCN1C(=O)c1ccccc1C(F)(F)F	none (no result: GPR7 antagonist, OX1R antag-1, OX1R antag-2, CHO parental Ca)
CC1(CC(=O)N/N=C/c2ccc(-c3ccc(C(=O)O)cc3)o2)OCCO1	none
CC(=O)c1sc(N/N=C\c2c(O)ccc3ccccc23)nc1C	OX1R antag-1 85.2 (no result: GPR7 antagonist) | OX1R HTRF conf 58.2 | CHO-K1 HTRF inactive
Nc1ccc2ccc(NS(=O)(=O)N3CCCCC3)cc2c1	none (no result: GPR7 antagonist, OX1R antag-1, OX1R antag-2, CHO parental Ca)
Cc1nnc(N/N=C/c2ccc(Br)cc2)n1N	none
CC(=O)c1cccc(NC(=O)CSc2ccc(-c3ccco3)nn2)c1	none
CN(C)C(CNC(=O)c1cc2ccccc2oc1=O)c1ccccc1 (stereo not drawn)	OX1R antag-1 92 | OX1R HTRF conf inactive | CHO-K1 HTRF 43
Cc1ccccc1N=C1c2cc([N+](=O)[O-])ccc2-c2ncccc21	OX1R antag-1 159.7 | OX1R HTRF conf inactive | CHO-K1 HTRF 41.9
Cn1cc(Cl)c(C(=O)N/N=C/c2ccc3c4c(cccc24)CC3)n1	OX1R antag-1 91.5 (no result: TAAR1 agonist, TAAR1 antagonist) | OX1R HTRF conf 83.9 | CHO-K1 HTRF inactive
O=C(CCC(=O)NNC(=O)c1ccc([N+](=O)[O-])cc1)NCc1ccccc1	OX1R antag-1 91 | OX1R HTRF conf inactive | CHO-K1 HTRF 39
COc1ccc(NC(=O)Nc2nc(C(N)C3CCCCC3)cs2)cc1 (stereo not drawn)	none (no result: GPR7 antagonist, OX1R antag-1, OX1R antag-2, CHO parental Ca)
CCc1ccc(N2C(=O)CN(Cc3cc(OC)c(OC)c(OC)c3)C2=S)cc1	none
C#CCOCCOCCOCCNc1nc(N2CCN(C(=O)[C@H](C(C)C)n3cc(CCO)nn3)CC2)nc(N2CCN(C(=O)[C@H]([C@@H](C)CC)n3cc(CCC(=O)O)nn3)CC2)n1	none (no result: GPR7 antagonist, OX1R antag-1, OX1R antag-2, CHO parental Ca)
Cc1ccc(N(CC(=O)NCC2CCCO2)S(=O)(=O)c2ccccc2)c(C)c1 (stereo not drawn)	none
COc1ccc(C(=O)N2CCC[C@@H]2C(=O)N2CCC[C@@H]2C(=O)NCc2ccccc2)cc1F	none (no result: GPR7 antagonist, OX1R antag-1, OX1R antag-2, CHO parental Ca)
CN(CC(=O)Nc1ccccc1Br)C(=O)c1ccccc1-c1nc2ccccc2s1	OX1R antag-1 83.9 | OX1R HTRF conf 71.0 | CHO-K1 HTRF inactive
Cc1csc(NC(=O)CSCC(=O)O)c1-c1nc2ccccc2s1	OX1R antag-1 82.7 | OX1R HTRF conf 87.7 | CHO-K1 HTRF inactive
COC(=O)C1=C(C)N(Cc2ccccc2)C(=NCc2cccc(C(F)(F)F)c2)N[C@H]1c1cccc(C(F)(F)F)c1	none (no result: GPR7 antagonist, TAAR1 agonist, TAAR1 antagonist)
CC(=O)Nc1c2c3c(cccc3n(C)c1=O)C(=O)c1ccccc1-2	OX1R antag-1 154.0 | OX1R HTRF conf inactive | CHO-K1 HTRF 64.6
Cc1cccc(-n2nc([N+](=O)[O-])c(=NC3CCN(Cc4ccccc4)CC3)n2O)c1	OX1R antag-1 83.3 | OX1R HTRF conf inactive | CHO-K1 HTRF 42.1
COc1cccc(COC(=O)Cc2ccc(S(=O)(=O)N3CCOCC3)s2)c1OC	none (no result: GPR7 antagonist)
Cc1ccc2nc3c(cc(C#N)c(=O)n3-c3nccs3)c(=O)n2c1	OX1R antag-1 168.9 | OX1R HTRF conf 90.1 | CHO-K1 HTRF 77.3
NC(=O)[C@H]1CC2(CC(c3cccc(NC(=O)[C@H]4CCC(=O)N4)c3)=NO2)CN1C(=O)c1cc([N+](=O)[O-])cc([N+](=O)[O-])c1 (stereo partly drawn)	OX1R antag-1 91.2 (no result: GPR7 antagonist) | OX1R HTRF conf inactive | CHO-K1 HTRF 57.3
O=C(NC1CCCCC1)c1sc(=S)n2c1[nH]c(=O)c1ccccc12	OX1R antag-1 82 | OX1R HTRF conf 56 | CHO-K1 HTRF inactive
Cc1c(Nc2ccc3nonc3c2[N+](=O)[O-])c(=O)n(-c2ccccc2)n1C	OX1R antag-1 195 | OX1R HTRF conf inactive | CHO-K1 HTRF 87
CC1(c2ccccc2)NC(=O)N(CC(=O)Nc2ccccc2N2CCCCC2)C1=O (stereo not drawn)	none (no result: GPR7 antagonist)
Cc1ccc(-c2ccc(=O)n(CC(=O)NCCC(C)C)n2)cc1	none
Cc1ccc(CNC(=O)c2ccc([N+](=O)[O-])o2)cc1	OX1R antag-1 78.3 | OX1R HTRF conf inactive | CHO-K1 HTRF 33.4
COc1ccc(-c2cc(C(F)F)n3ncc(C(=O)n4ccnc4C)c3n2)cc1	OX1R antag-1 108 | OX1R HTRF conf inactive | CHO-K1 HTRF 29
